Assay results: publication PMC4410974 (Clinical cancer research : an official journal of the …, 2012)

Key:
[1] = oral multiple dosing; ref [17]–[19]; cited from earlier work
Adverse events = type: in vivo, human
[2] = test system: p70S6 kinase phosphorylation at Thr389; experiment: p70S6K phosphorylation at Thr389 in peripheral blood lymphocytes; type: in vivo, human
Procedure, shortened: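 Sirolimus-alone study only, oral weekly dosing. Blood drawn before dosing at baseline, week 1 day 2 and day 4, week 2 day 1, week 5 day 1. CD3+ cells enriched after density centrifugation, cryopreserved, then given medium or PMA (0.5 µg/ml) plus ionomycin (0.025 µg/ml), 1 hr, 37 °C. Western blot for phospho-Thr389 and total p70S6K, densitometry, cohort means, paired t-test. Indirect response model with rebound (kin, kout; baseline 100%), FOCE with interaction.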

[3] = Tumor response by RECIST 1.0; type: in vivo, human
[4] = three studies collectively, 138 subjects
[5] = indirect response model with rebound

CO[C@H]1C[C@@H]2CC[C@@H](C)[C@@](O)(O2)C(=O)C(=O)N2CCCC[C@H]2C(=O)O[C@H]([C@H](C)C[C@@H]2CC[C@@H](O)[C@H](OC)C2)CC(=O)[C@H](C)/C=C(\C)[C@@H](O)[C@@H](OC)C(=O)[C@H](C)C[C@H](C)/C=C/C=C/C=C/1C [Sirolimus]
volume of distribution [1]: 12 L/kg | Altered taste (adverse event) (Adverse events; Sirolimus Alone 10mg): 1 | Anemia (adverse event) (Adverse events; Sirolimus Alone 10mg): 3 | Anorexia (adverse event) (Adverse events; Sirolimus Alone 10mg): 1 | Diarrhea (adverse event) (Adverse events; Sirolimus Alone 10mg): 1 | Elevated Transaminases (adverse event) (Adverse events; Sirolimus Alone 10mg): 1 | Fatigue (adverse event) (Adverse events; Sirolimus Alone 10mg): 2 | Hyperlipidemia (adverse event) (Adverse events; Sirolimus Alone 10mg): 2 | Infection (adverse event) (Adverse events; Sirolimus Alone 10mg): 1 | Lymphopenia (adverse event) (Adverse events; Sirolimus Alone 10mg): 3 | Lymphopenia, grade 3 or 4 (Adverse events; Sirolimus Alone 10mg): 2 | Mucocutaneous dryness (adverse event) (Adverse events; Sirolimus Alone 10mg): 1 | Mucositis (adverse event) (Adverse events; Sirolimus Alone 10mg): 2 | Nausea (adverse event) (Adverse events; Sirolimus Alone 10mg): 3 | Paresthesia (adverse event) (Adverse events; Sirolimus Alone 10mg): 1 | Rash (adverse event) (Adverse events; Sirolimus Alone 10mg): 1 | Vomiting (adverse event) (Adverse events; Sirolimus Alone 10mg): 2 | Altered taste (adverse event) (Adverse events; Sirolimus Alone 20mg): 1 | Anemia (adverse event) (Adverse events; Sirolimus Alone 20mg): 5 | Anorexia (adverse event) (Adverse events; Sirolimus Alone 20mg): 1 | Decreased platelets (adverse event) (Adverse events; Sirolimus Alone 20mg): 1 | Diarrhea (adverse event) (Adverse events; Sirolimus Alone 20mg): 5 | Dyspnea (adverse event) (Adverse events; Sirolimus Alone 20mg): 1 | Elevated Transaminases (adverse event) (Adverse events; Sirolimus Alone 20mg): 4 | Fatigue (adverse event) (Adverse events; Sirolimus Alone 20mg): 4 | Hyperglycemia (adverse event) (Adverse events; Sirolimus Alone 20mg): 6 | Hyperlipidemia (adverse event) (Adverse events; Sirolimus Alone 20mg): 4 | Hypoxia (adverse event) (Adverse events; Sirolimus Alone 20mg): 2 | Infection (adverse event) (Adverse events; Sirolimus Alone 20mg): 1(1) | Infection, grade 3 or 4 (Adverse events; Sirolimus Alone 20mg): 1(1) | Lymphopenia (adverse event) (Adverse events; Sirolimus Alone 20mg): 4 | Lymphopenia, grade 3 or 4 (Adverse events; Sirolimus Alone 20mg): 1 | Mucositis (adverse event) (Adverse events; Sirolimus Alone 20mg): 1 | Nausea (adverse event) (Adverse events; Sirolimus Alone 20mg): 2 | Pneumonia (adverse event) (Adverse events; Sirolimus Alone 20mg): 2(2) | Pneumonia, grade 3 or 4 (Adverse events; Sirolimus Alone 20mg): 2(2) | Anemia (adverse event) (Adverse events; Sirolimus Alone 30mg): 3 | Anorexia (adverse event) (Adverse events; Sirolimus Alone 30mg): 1(1) | Anorexia, grade 3 or 4 (Adverse events; Sirolimus Alone 30mg): 1(1) | Decreased platelets (adverse event) (Adverse events; Sirolimus Alone 30mg): 1 | Diarrhea (adverse event) (Adverse events; Sirolimus Alone 30mg): 2 | Elevated Transaminases (adverse event) (Adverse events; Sirolimus Alone 30mg): 2 | Fatigue (adverse event) (Adverse events; Sirolimus Alone 30mg): 1 | Fever (adverse event) (Adverse events; Sirolimus Alone 30mg): 2 | Hyperglycemia (adverse event) (Adverse events; Sirolimus Alone 30mg): 6 | Hyperlipidemia (adverse event) (Adverse events; Sirolimus Alone 30mg): 3 | Hyperlipidemia, grade 3 or 4 (Adverse events; Sirolimus Alone 30mg): 1 | Hypertension (adverse event) (Adverse events; Sirolimus Alone 30mg): 1 | Infection (adverse event) (Adverse events; Sirolimus Alone 30mg): 1(1) | Infection, grade 3 or 4 (Adverse events; Sirolimus Alone 30mg): 1(1) | Lymphopenia (adverse event) (Adverse events; Sirolimus Alone 30mg): 3 | Lymphopenia, grade 3 or 4 (Adverse events; Sirolimus Alone 30mg): 1 | Mucocutaneous dryness (adverse event) (Adverse events; Sirolimus Alone 30mg): 1 | Nausea (adverse event) (Adverse events; Sirolimus Alone 30mg): 4 | Nausea, grade 3 or 4 (Adverse events; Sirolimus Alone 30mg): 1 | Pneumonia (adverse event) (Adverse events; Sirolimus Alone 30mg): 1 | Rash (adverse event) (Adverse events; Sirolimus Alone 30mg): 1 | Vomiting (adverse event) (Adverse events; Sirolimus Alone 30mg): 2 | Decreased platelets (adverse event) (Adverse events; Sirolimus Alone 30mg (4h)): 1 | Diarrhea (adverse event) (Adverse events; Sirolimus Alone 30mg (4h)): 4 | Elevated Transaminases (adverse event) (Adverse events; Sirolimus Alone 30mg (4h)): 1 | Fatigue (adverse event) (Adverse events; Sirolimus Alone 30mg (4h)): 1 | Hyperglycemia (adverse event) (Adverse events; Sirolimus Alone 30mg (4h)): 1 | Leukopenia (adverse event) (Adverse events; Sirolimus Alone 30mg (4h)): 2 | Nausea (adverse event) (Adverse events; Sirolimus Alone 30mg (4h)): 2 | Vomiting (adverse event) (Adverse events; Sirolimus Alone 30mg (4h)): 2 | Diarrhea (adverse event) (Adverse events; Sirolimus Alone 30mg (24h)): 2 | Infection (adverse event) (Adverse events; Sirolimus Alone 30mg (24h)): 1(1) | Infection, grade 3 or 4 (Adverse events; Sirolimus Alone 30mg (24h)): 1(1) | Mucositis (adverse event) (Adverse events; Sirolimus Alone 30mg (24h)): 1 | Nausea (adverse event) (Adverse events; Sirolimus Alone 30mg (24h)): 1 | Rash (adverse event) (Adverse events; Sirolimus Alone 30mg (24h)): 1 | Anorexia (adverse event) (Adverse events; Sirolimus Alone 45mg (24h)): 1 | Diarrhea (adverse event) (Adverse events; Sirolimus Alone 45mg (24h)): 3 | Diarrhea, grade 3 or 4 (Adverse events; Sirolimus Alone 45mg (24h)): 1 | Hyperglycemia (adverse event) (Adverse events; Sirolimus Alone 45mg (24h)): 1 | Mood Alteration (adverse event) (Adverse events; Sirolimus Alone 45mg (24h)): 1 | Nausea (adverse event) (Adverse events; Sirolimus Alone 45mg (24h)): 2 | Vomiting (adverse event) (Adverse events; Sirolimus Alone 45mg (24h)): 4 | Anorexia (adverse event) (Adverse events; Sirolimus Alone 60mg): 3 | Decreased platelets (adverse event) (Adverse events; Sirolimus Alone 60mg): 1 | Diarrhea (adverse event) (Adverse events; Sirolimus Alone 60mg): 6 | Diarrhea, grade 3 or 4 (Adverse events; Sirolimus Alone 60mg): 1 | Elevated Transaminases (adverse event) (Adverse events; Sirolimus Alone 60mg): 1 | Fatigue (adverse event) (Adverse events; Sirolimus Alone 60mg): 5 | Fever (adverse event) (Adverse events; Sirolimus Alone 60mg): 1 | Hyperglycemia (adverse event) (Adverse events; Sirolimus Alone 60mg): 4 | Hyperlipidemia (adverse event) (Adverse events; Sirolimus Alone 60mg): 6 | Hyperlipidemia, grade 3 or 4 (Adverse events; Sirolimus Alone 60mg): 1 | Infection (adverse event) (Adverse events; Sirolimus Alone 60mg): 1 | Lymphopenia (adverse event) (Adverse events; Sirolimus Alone 60mg): 3 | Nausea (adverse event) (Adverse events; Sirolimus Alone 60mg): 6 | Rash (adverse event) (Adverse events; Sirolimus Alone 60mg): 1 | Vomiting (adverse event) (Adverse events; Sirolimus Alone 60mg): 5 | Weight Loss (adverse event) (Adverse events; Sirolimus Alone 60mg): 4 | Altered taste (adverse event) (Adverse events; Total (n=138)): 5 | Anemia (adverse event) (Adverse events; Total (n=138)): 46 | Anemia, grade 3 or 4 (Adverse events; Total (n=138)): 5 | Anorexia (adverse event) (Adverse events; Total (n=138)): 32 | Anorexia, grade 3 or 4 (Adverse events; Total (n=138)): 1 | Decreased platelets (adverse event) (Adverse events; Total (n=138)): 22 | Diarrhea (adverse event) (Adverse events; Total (n=138)): 58 | Diarrhea, grade 3 or 4 (Adverse events; Total (n=138)): 3 | Dyspnea (adverse event) (Adverse events; Total (n=138)): 6 | Dyspnea, grade 3 or 4 (Adverse events; Total (n=138)): 1 | Edema (adverse event) (Adverse events; Total (n=138)): 5 | Edema, grade 3 or 4 (Adverse events; Total (n=138)): 1 | Elevated Creatinine (adverse event) (Adverse events; Total (n=138)): 1 | Elevated Transaminases (adverse event) (Adverse events; Total (n=138)): 23 | Elevated Transaminases, grade 3 or 4 (Adverse events; Total (n=138)): 2 | Epistaxis (adverse event) (Adverse events; Total (n=138)): 1 | Fatigue (adverse event) (Adverse events; Total (n=138)): 46 | Fatigue, grade 3 or 4 (Adverse events; Total (n=138)): 3 | Fever (adverse event) (Adverse events; Total (n=138)): 4 | Hand & Foot Syndrome (adverse event) (Adverse events; Total (n=138)): 2 | Hyperglycemia (adverse event) (Adverse events; Total (n=138)): 72 | Hyperglycemia, grade 3 or 4 (Adverse events; Total (n=138)): 7 | Hyperlipidemia (adverse event) (Adverse events; Total (n=138)): 59 | Hyperlipidemia, grade 3 or 4 (Adverse events; Total (n=138)): 3 | Hypertension (adverse event) (Adverse events; Total (n=138)): 2 | Hypocalcemia (adverse event) (Adverse events; Total (n=138)): 2 | Hypoglycemia (adverse event) (Adverse events; Total (n=138)): 1(1) | Hypoglycemia, grade 3 or 4 (Adverse events; Total (n=138)): 1(1) | Hypoxia (adverse event) (Adverse events; Total (n=138)): 2 | Infection (adverse event) (Adverse events; Total (n=138)): 14 | Infection, grade 3 or 4 (Adverse events; Total (n=138)): 4 | Leukopenia (adverse event) (Adverse events; Total (n=138)): 17 | Lymphopenia (adverse event) (Adverse events; Total (n=138)): 56 | Lymphopenia, grade 3 or 4 (Adverse events; Total (n=138)): 14 | Mood Alteration (adverse event) (Adverse events; Total (n=138)): 2 | Mucocutaneous dryness (adverse event) (Adverse events; Total (n=138)): 6 | Mucositis (adverse event) (Adverse events; Total (n=138)): 17 | Myalgia (adverse event) (Adverse events; Total (n=138)): 3 | Nail Changes (adverse event) (Adverse events; Total (n=138)): 1(1) | Nail Changes, grade 3 or 4 (Adverse events; Total (n=138)): 1(1) | Nausea (adverse event) (Adverse events; Total (n=138)): 48 | Nausea, grade 3 or 4 (Adverse events; Total (n=138)): 2 | Neutropenia (adverse event) (Adverse events; Total (n=138)): 7 | Paresthesia (adverse event) (Adverse events; Total (n=138)): 2 | Pleural Effusion (adverse event) (Adverse events; Total (n=138)): 1 | Pneumonia (adverse event) (Adverse events; Total (n=138)): 5 | Pneumonia, grade 3 or 4 (Adverse events; Total (n=138)): 4 | Pruritis (adverse event) (Adverse events; Total (n=138)): 6 | Rash (adverse event) (Adverse events; Total (n=138)): 14 | Vomiting (adverse event) (Adverse events; Total (n=138)): 33 | Vomiting, grade 3 or 4 (Adverse events; Total (n=138)): 1 | Weight Loss (adverse event) (Adverse events; Total (n=138)): 15 | Hyperglycemia, subjects with toxicity (Adverse events; [4]): 52% | Hyperlipidemia, subjects with toxicity (Adverse events; [4]): 43% | Lymphopenia, subjects with toxicity (Adverse events; [4]): 41% | phospho-p70S6K activity ([2]; 10 mg weekly dose, 1 week after the initial dose (data not shown)): suppressed | phospho-p70S6K in peripheral T cells ([2]; 48 hours after administration, all dose levels, sirolimus alone study, p = 0.006): inhibition | kout (first-order rate constant for loss of phospho-p70S6K), typical value [2, 5]: 0.05 | krebound, typical value [2, 5]: 11.3 mL/ng | kin (zero-order rate constant for gain of phospho-p70S6K), typical value ([2]; indirect response model with rebound, baseline phosphorylation 100%): 5.5 | Rebound effect on phospho-p70S6K (levels exceeded baseline at later time points), subjects ([2]; sirolimus alone study): six out of twelve | Partial response ([3]; collective studies, patient with epithelioid hemangioendothelioma with hepatic metastases): One partial response | Stable disease, number of subjects ([3]; per study): 16 | Stable disease, percent of subjects ([3]; per study): 40%
